{"data": "Published values of several laboratories", "action": "inhibitor", "HDAC6": "Protein deacetylase HDAC6 (HDAC6, Homo sapiens, UniProt Q9UBN7)", "KCNH2": "Voltage-gated inwardly rectifying potassium channel KCNH2 (KCNH2, Homo sapiens, UniProt Q12809)", "Dihydroorotate dehydrogenase, mitochondrial, putative": "Dihydroorotate dehydrogenase, mitochondrial, putative (Plasmodium vivax, UniProt A5K1N1)", "note": "Compare with care: the assays were run in different laboratories."}
{"Structure (SMILES)": "CC(C)(C)c1ccc(OS(=O)(=O)Oc2cc(F)cc(C(=O)NO)c2)cc1", "target": "HDAC6", "assay": "enzyme activity, fluorescence", "IC50 [nM]": 2100}
{"Structure (SMILES)": "O=c1oc(-c2ccco2)nc2ccccc12", "target": "Prothrombin (F2, Homo sapiens, UniProt P00734)", "assay": "enzyme activity, absorbance", "conditions": "pH 7.4", "IC50 [nM]": "> 50000"}
{"Structure (SMILES)": "CNCCN1CCN(c2cnc3c(cc(C(=O)NCc4ccc(Cl)cc4)c(=O)n3CC(=O)N3CC(C)(F)C3)n2)C1=O", "target": "KCNH2", "assay": "ion current, patch clamp", "IC50 [nM]": "> 40000"}
{"Structure (SMILES)": "O=C(NO)c1cccc(OS(=O)(=O)Oc2ccc3ccccc3c2)c1", "target": "HDAC6", "assay": "enzyme activity, fluorescence", "IC50 [nM]": 91}
{"Structure (SMILES)": "CC1(F)CN(C(=O)Cn2c(=O)c(C(=O)NCc3ccc(Cl)cc3)cc3nccnc32)C1", "target": "KCNH2", "assay": "ion current, patch clamp", "IC50 [nM]": 5910}
{"Structure (SMILES)": "Cc1cc(OS(=O)(=O)Oc2ccccc2)cc(C(=O)NO)c1", "target": "HDAC6", "assay": "enzyme activity, fluorescence", "IC50 [nM]": 3830}
{"Structure (SMILES)": "COc1ccc2c(C(=S)N(C)CC(=O)O)cccc2c1C(F)(F)F", "target": "Aldo-keto reductase family 1 member B10 (AKR1B10, Homo sapiens, UniProt O60218)", "assay": "enzyme activity", "IC50 [nM]": 57}
{"Structure (SMILES)": "Cn1nc2c(=O)n(C3CC3)ncc2c1[C@](N)(c1ccc(C(F)(F)F)c(Cl)c1)C1CC1", "target": "Dihydroorotate dehydrogenase, mitochondrial, putative", "assay": "enzyme activity, absorbance", "IC50 [nM]": 6.7}
{"Structure (SMILES)": "Cc1cc(Nc2nccc(C)n2)cc(-c2cnc([C@@]3(O)CC[C@H](C(=O)NCCCNC(=O)CCc4ccc5n4[B-](F)(F)[N+]4=C(c6ccc[nH]6)C=CC4=C5)C(C)(C)C3)s2)c1", "target": "Tyrosine-protein kinase SYK (SYK, Homo sapiens, UniProt P43405)", "assay": "enzyme activity, radiometric", "IC50 [nM]": 110}
{"Structure (SMILES)": "CCOC(=O)c1nn(C)c(Cc2ccc(C(F)(F)F)nc2)c1C", "target": "Dihydroorotate dehydrogenase, mitochondrial, putative", "assay": "enzyme activity, absorbance", "IC50 [nM]": 88}
{"Structure (SMILES)": "O=C(NO)c1cccc(OS(=O)(=O)Oc2ccc(-c3cccc(C(F)(F)F)c3)cc2)c1", "target": "HDAC6", "assay": "enzyme activity, fluorescence", "IC50 [nM]": 3100}
{"Structure (SMILES)": "CCn1cc(C)c2c(C(O)c3ccc(Cl)c(F)c3)n(C)nc2c1=O (stereo not drawn)", "target": "Dihydroorotate dehydrogenase, mitochondrial, putative", "assay": "enzyme activity, absorbance", "IC50 [nM]": 9.8}
{"Structure (SMILES)": "Cc1cc(OS(=O)(=O)Oc2ccc(-n3ccnc3)cc2)cc(C(=O)NO)c1", "target": "HDAC6", "assay": "enzyme activity, fluorescence", "IC50 [nM]": 4750}
{"Structure (SMILES)": "Cn1nc2c(=O)n(C3CC3)ncc2c1[C@](O)(c1cnc(C(F)(F)F)c(Cl)c1)C(F)(F)F", "target": "Dihydroorotate dehydrogenase, mitochondrial, putative", "assay": "enzyme activity, absorbance", "IC50 [nM]": 17}
{"Structure (SMILES)": "CC1(F)CN(C(=O)Cn2c(=O)c(C(=O)NCc3ccc(Cl)cc3)cc3nc(N4CCCC4=O)cnc32)C1", "target": "KCNH2", "assay": "ion current, patch clamp", "IC50 [nM]": "> 40000"}
{"Structure (SMILES)": "CC[C@@](O)(c1cnc(C(F)(F)F)c(Cl)c1)c1c2cnn(C3CC3)c(=O)c2nn1C", "target": "Dihydroorotate dehydrogenase, mitochondrial, putative", "assay": "enzyme activity, absorbance", "IC50 [nM]": 19}
{"Structure (SMILES)": "CC(C)c1cccc(OS(=O)(=O)Oc2cc(F)cc(C(=O)NO)c2)c1", "target": "HDAC6", "assay": "enzyme activity, fluorescence", "IC50 [nM]": 832}
{"Structure (SMILES)": "C=CS(=O)(=O)c1ccc(Nc2nc(OCC3CCCCC3)c3nc[nH]c3n2)cc1", "target": "KCNH2", "assay": "ion current, patch clamp", "test system": "HEK293", "IC50 [nM]": 5940}
